The source made the active and inactive calls. No cut-off for these calls is given here.
Columns and labels:
HCT-116 = test: Antitumor activity against human HCT-116 cells xenografted in BomTac:NMRI-Foxn1nu mouse assessed as tumor growth delay at 20 mg/kg, iv administered twice a week on consecutive days; assay type: functional, organism-based
Summary of the method: (§1)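 Female nude mice bore s.c. HCT 116 (2×10^6 cells), NCI-H460 (1×10^6 cells) or serially transplanted CXB1 tumor pieces. At ~50–100 mm³, mice were randomized into groups of 10 and dosed i.v. (0.1 N HCl/saline) or by gavage (0.5% hydroxyethyl-cellulose) at 10 mL/kg. Calipers read thrice weekly, volume = length×width²×π/6. T/C from median volumes on the last day.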

NCI-H460 = test: Antimitotic activity against human NCI-H460 cells assessed as increase in the sub-G1 phase at 100 nmol/L incubated for 48 hrs by PI staining based flow cytometric analysis; assay type: functional, cell-based
Summary of the method: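 Log-phase NCI-H460 cells were treated with 0.1% DMSO or inhibitor (dose series for 24 h; 100 nmol/L time course at 0, 24, 48, 72 h). Cells were fixed in 80% ethanol, permeabilized with 0.25% Triton X-100 for 5 min, then given 0.1% RNase plus 10 µg/mL propidium iodide for 20 min at RT. DNA content was read by flow cytometry.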

[1] = Cmax in Wistar rat at 30 mg/kg, po by HPLC-MS/MS analysis; assay type: ADME, organism-based; conditions: in vivo
Summary of the method: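 Single oral gavage of BI 6727 suspended in 0.5% hydroxyethyl-cellulose (10 mL/kg) to female nude mice or male Wistar rats. EDTA plasma levels measured over time by HPLC-MS/MS with internal standard. AUC0-24 by trapezoidal rule. Parameters from noncompartmental analysis.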

[2] = AUC (0 to 24 hrs) in human NCI-H460 cells xenografted in BomTac:NMRI-Foxn1nu mouse at 70 mg/kg, po administered once a week upto 6 weeks by HPLC-MS/MS analysis; assay type: ADME, organism-based; conditions: in vivo, 1008 h
Mus musculus = test: Antitumor against human CXB1 cells xenografted in BomTac:NMRI-Foxn1nu mouse assessed as suppression in tumor growth at 15 mg/kg, iv administered once a week on consecutive days; assay type: functional, organism-based; conditions: CXB1 cell, in the assay text read “twice a week” for “once a week”; summary of the method: as §1

CC[C@@H]1C(=O)N(C)c2cnc(Nc3ccc(C(=O)N[C@H]4CC[C@H](N5CCN(CC6CC6)CC5)CC4)cc3OC)nc2N1C(C)C [VOLASERTIB]
Activity (HCT-116): Active
Activity (NCI-H460): Active
Cmax [1]: 2200 nM
AUC [2]: 58 µM·h
Activity (Mus musculus): Active

From ChEMBL document CHEMBL5661977, “BI 6727, a Polo-like kinase inhibitor with improved pharmacokinetic profile and broad antitumor activity” (Clin Cancer Res, 2009)
